Values joined by “and” are separate entries in the source; they are usually repeats but may differ in a detail not shown here. Equal values may be shown once.
Legend:
[1] = tested on: Thymidine kinase (Human herpesvirus 1); test: Ability (300 uM) to compete with 150 uM of [14C]ACV for binding sites on viral enzyme (HSV-1 TK); conditions: Human alphaherpesvirus 1
[2] = tested on: Vero; test: Zone of inhibition of plaque formation in vero cells inoculated with HSV-1 virus along with disks containing 50 ug of compound; 11-50 mm zone of inhibition; format: functional, Chlorocebus sabaeus
Outline: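 HSV-1 plaque-inhibition test in Vero cells, H29 strain for most values and Mac strain for some. Disks carry 50 μg of test compound. The read-out is the diameter of the zone without plaque formation, and a zone of 11–50 mm is scored (+).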

[3] = tested on: Vero; test: The concentration required to inhibit the growth of viral plaques by 50% of control in plaque reduction assay; format: functional, cell-based; conditions: Chlorocebus sabaeus
Outline: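 HSV-1 plaque-reduction assay, H29 strain for most values and Mac strain for some. IC50 is the concentration that inhibits viral plaque growth by 50% relative to controls.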

[4] = tested on: Thymidine kinase (Human herpesvirus 1); test: Relative substrate velocity was evaluated against Mac strain by using HSV-1 TK assay; conditions: Human alphaherpesvirus 1
[5] = tested on: Thymidine kinase (Human herpesvirus 1); test: Relative substrate velocity was evaluated against H29 strain by using HSV-1 TK assay; conditions: Human alphaherpesvirus 1
[6] = tested on: Thymidine kinase (Human herpesvirus 1); test: Ability (300 uM) to compete with 150 uM of [14C]ACV for binding sites on H29 strain viral enzyme (HSV-1 TK); conditions: Human alphaherpesvirus 1
[7] = tested on: Thymidine kinase (Human herpesvirus 1); test: Ability (300 uM) to compete with 150 uM of [14C]ACV for binding sites on viral enzyme, Mac strain (HSV-1 TK); conditions: Human alphaherpesvirus 1
[8] = target: T1, Thymidine kinase (Human alphaherpesvirus 1) (UniProt Q9QNF7); test: Relative substrate velocity was evaluated by using HSV-1 TK assay
T1 sequence (whole entry): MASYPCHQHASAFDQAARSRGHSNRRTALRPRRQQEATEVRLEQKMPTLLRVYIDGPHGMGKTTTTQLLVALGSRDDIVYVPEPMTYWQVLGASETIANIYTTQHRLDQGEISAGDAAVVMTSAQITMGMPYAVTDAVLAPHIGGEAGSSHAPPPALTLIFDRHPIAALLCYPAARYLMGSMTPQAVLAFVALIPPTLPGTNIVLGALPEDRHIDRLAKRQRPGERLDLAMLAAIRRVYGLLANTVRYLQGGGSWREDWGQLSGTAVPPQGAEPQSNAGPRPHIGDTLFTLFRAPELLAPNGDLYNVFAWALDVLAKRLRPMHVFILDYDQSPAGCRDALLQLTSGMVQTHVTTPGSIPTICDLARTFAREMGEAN

[9] = tested on: Thymidine kinase (Human herpesvirus 1); test: Relative substrate velocity was evaluated by using HSV-1 TK assay; conditions: Human alphaherpesvirus 1

| Compound | inhibition [1] [%] | IC50 [3] [µM] | inhibition [7] [%] | other results |
| --- | --- | --- | --- | --- |
| NC(=O)c1ncn(COCCO)c1N | 1 |  |  |  |
| Nc1nc(O)c2nnn(COCCO)c2n1 |  | 129 | 23 | Zone of inhibition [2]: 11; Relative substrate velocity [4]: 5% and 9%; Relative substrate velocity [5]: 9%; inhibition [6]: 27% |
| Nc1nc2c(ncn2COCCO)c(=O)[nH]1 [ACYCLOVIR] |  | 0.1 |  |  |
| NC(=O)c1ncn(COCCO)n1 | 0 | > 200 |  |  |
| Nc1nc(O)c2cc3ncn(COCCO)c3cc2n1 | 24 |  |  | Relative substrate velocity [8]: < 3% |
| Nc1nc(=O)ccn1COCCO | 0 |  | 7 | Relative substrate velocity [9]: < 3% |
| Nc1nc(O)c2ccn(COCCO)c2n1 |  |  | 6 | Relative substrate velocity [9]: 3% |
| Nc1nc2c(cnn2COCCO)c(=O)[nH]1 | 0 |  |  |  |
